Measured values: ChEMBL document CHEMBL1129298, “Nonpeptide angiotensin II receptor antagonists: synthesis, biological activities, and structure-activity relationships of imidazole-5-carboxylic acids bearing alkyl, alkenyl, and hydroxyalkyl substituents at the 4-position and their related compounds” (J Med Chem, 1996)

How the values were obtained:
[1] = target: Angiotensin II receptor (Rattus norvegicus) (UniProt P29089+P25095+P35351); assay: In vivo inhibitory activity against angiotensin II induced pressor response in anesthetized normotensive rats; assay type: functional, organism-based
Procedure, shortened: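 Male Wistar-Imamichi rats (300–400 g) under inactin (100 mg/kg ip), with femoral arterial and venous cannulae. AII 50 ng/kg iv every 10 min until responses were constant. Compound in DMSO was then given iv and AII re-injected 2 min later.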

Rattus norvegicus [2] = assay: Inhibitory activity against AII-Induced Pressor response at 1 mg/Kg at 3 hour; assay type: functional
Procedure, shortened: (§1)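 Male Wistar-Imamichi rats (300–400 g) cannulated under pentobarbital (50 mg/kg ip), fasted 24 h, tested conscious the next day. AII 50 ng/kg iv was repeated until constant, then compound in 50% aqueous DMF given orally. AII was repeated over 8 h, and mean blood pressure response inhibition (%) was recorded at 1, 3, 6 h. n = 3–5.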

Rattus norvegicus [3] = assay: Inhibitory activity against AII-Induced Pressor response at 1 mg/Kg at 1 hr; assay type: functional; procedure, shortened: as §1
Rattus norvegicus [4] = assay: Inhibitory activity against AII-Induced Pressor response at 1 mg/Kg at 6 hour; assay type: functional; procedure, shortened: as §1
Rattus norvegicus [5] = assay: Inhibitory activity against AII-Induced Pressor response at 0.3 mg/Kg at 1 hr; assay type: functional; procedure, shortened: as §1
Rattus norvegicus [6] = assay: Inhibitory activity against AII-Induced Pressor response at 0.3 mg/Kg at 3 hour; assay type: functional; procedure, shortened: as §1
Rattus norvegicus [7] = assay: Inhibitory activity against AII-Induced Pressor response at 0.3 mg/Kg at 6 hour; assay type: functional; procedure, shortened: as §1
Rattus norvegicus [8] = assay: Inhibitory activity against AII-Induced Pressor response at 1 mg/kg at 6 hour; assay type: functional; conditions: Rattus norvegicus, 6 h, dose 1 mg/kg; procedure, shortened: as §1
Rattus norvegicus [9] = assay: Inhibitory activity against AII-Induced Pressor response at 1 mg/kg at 1 hr; assay type: functional; procedure, shortened: as §1
Rattus norvegicus [10] = assay: Inhibitory activity against AII-Induced Pressor response at 1 mg/kg at 3 hour; assay type: functional; conditions: Rattus norvegicus, 3 h; procedure, shortened: as §1
[11] = target: T1, Type-1 angiotensin II receptor (Bos taurus, UniProt P25104); assay: In vitro for inhibition of [125I]-angiotensin II (0.1 nM) binding to angiotensin II receptor type 1 in membrane fractions of bovine adrenal cortex; assay type: tissue-based
T1 sequence (P25104 whole entry): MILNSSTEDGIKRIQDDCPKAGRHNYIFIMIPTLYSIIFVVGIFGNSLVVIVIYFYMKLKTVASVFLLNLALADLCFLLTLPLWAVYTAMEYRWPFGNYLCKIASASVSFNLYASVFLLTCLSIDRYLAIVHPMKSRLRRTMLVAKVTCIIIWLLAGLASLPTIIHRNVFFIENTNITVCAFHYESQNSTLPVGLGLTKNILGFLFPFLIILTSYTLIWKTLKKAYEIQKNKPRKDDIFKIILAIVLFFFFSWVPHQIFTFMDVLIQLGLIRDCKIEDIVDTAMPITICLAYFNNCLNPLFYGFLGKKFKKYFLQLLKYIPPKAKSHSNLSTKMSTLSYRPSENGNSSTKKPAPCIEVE

Rattus norvegicus [12] = assay: Inhibitory activity against AII-Induced Pressor response at 10 mg/Kg at 3 hour; assay type: functional; procedure, shortened: as §1
Rattus norvegicus [13] = assay: Inhibitory activity against AII-Induced Pressor response at 3 mg/Kg at 1 hr; assay type: functional; procedure, shortened: as §1
Rattus norvegicus [14] = assay: Inhibitory activity against AII-Induced Pressor response at 3 mg/Kg at 3 hour; assay type: functional; procedure, shortened: as §1
Rattus norvegicus [15] = assay: Inhibitory activity against AII-Induced Pressor response at 3 mg/Kg at 6 hour; assay type: functional; procedure, shortened: as §1
Rattus norvegicus [16] = assay: Inhibitory activity against AII-Induced Pressor response at 10 mg/Kg at 1 hr; assay type: functional; procedure, shortened: as §1
Rattus norvegicus [17] = assay: Inhibitory activity against AII-Induced Pressor response at 10 mg/Kg at 6 hour; assay type: functional; procedure, shortened: as §1

SMILES	ID50 [1]	IC50 [11]	other results
CCCc1nc(C(C)C)c(C(=O)O)n1Cc1ccc(-c2ccccc2C(=O)O)cc1	0.14 mg/kg	–	–
CCCc1nc(C(C)(C)O)c(C(=O)OC2OC(=O)c3ccccc32)n1Cc1ccc(-c2ccccc2C(=O)O)cc1 (configuration not stated)	–	–	inhibition in vivo at 1 mg/kg (Rattus norvegicus [8]): 74%; inhibition in vivo at 1 mg/kg (Rattus norvegicus [9]): 73%; inhibition in vivo at 1 mg/kg (Rattus norvegicus [10]): 77%
CCCc1nc(C(O)(CC)CC)c(C(=O)O)n1Cc1ccc(-c2ccccc2C(=O)O)cc1	0.11 mg/kg	110 nM	–
CCCc1nc(C(C)(C)O)c(C(=O)O)n1Cc1ccc(-c2ccccc2C(=O)OCOC(=O)C(C)(C)C)cc1	–	–	inhibition in vivo at 1 mg/kg (Rattus norvegicus [8]): 40%; inhibition in vivo at 1 mg/kg (Rattus norvegicus [9]): 20%; inhibition in vivo at 1 mg/kg (Rattus norvegicus [10]): 35%
CCCc1nc(C(C)O)c(C(=O)O)n1Cc1ccc(-c2ccccc2C(=O)O)cc1 (configuration not stated)	0.062 mg/kg	28 nM	–
CCCc1nc(CO)c(CO)n1Cc1ccc(-c2ccccc2C(=O)O)cc1	2.1 mg/kg	–	–
C=C(C)c1nc(CCC)n(Cc2ccc(-c3ccccc3C(=O)O)cc2)c1C(=O)O	0.37 mg/kg	270 nM	–
CCCc1nc(C(=O)O)c(C(=O)O)n1Cc1ccc(-c2ccccc2C(=O)O)cc1	0.67 mg/kg	–	–
CCCc1nc(C)c(C(=O)O)n1Cc1ccc(-c2ccccc2C(=O)O)cc1	0.096 mg/kg	110 nM	–
CCCc1nc(C(C)(O)CC)c(C(=O)O)n1Cc1ccc(-c2ccccc2C(=O)O)cc1 (configuration not stated)	0.074 mg/kg	51 nM	–
CCc1nc(C(C)(C)O)c(C(=O)O)n1Cc1ccc(-c2ccccc2C(=O)O)cc1	0.3 mg/kg	37 nM	–

Further lines, with some results ahead:

ID50 [1]	IC50 [11]	SMILES	other results
0.32 mg/kg	–	CCCc1nc(C(C)(C)O)c(C(=O)OCC)n1Cc1ccc(-c2ccccc2-c2nn[nH]n2)cc1	inhibition in vivo at 1 mg/kg (Rattus norvegicus [2]): 72%; inhibition in vivo at 1 mg/kg (Rattus norvegicus [3]): 70%; inhibition in vivo at 1 mg/kg (Rattus norvegicus [4]): 76%
0.019 mg/kg	–	CCCc1nc(CC)c(C(=O)O)n1Cc1ccc(-c2ccccc2-c2nn[nH]n2)cc1	–
0.0062 mg/kg	–	CCCc1nc(CO)c(C(=O)O)n1Cc1ccc(-c2ccccc2-c2nn[nH]n2)cc1	inhibition in vivo at 0.3 mg/kg (Rattus norvegicus [5]): 76%; inhibition in vivo at 0.3 mg/kg (Rattus norvegicus [6]): 75%; inhibition in vivo at 0.3 mg/kg (Rattus norvegicus [7]): 65%
0.017 mg/kg	–	CCCCc1nc(C(C)(C)O)c(C(=O)O)n1Cc1ccc(-c2ccccc2-c2nn[nH]n2)cc1	–
1.7 mg/kg	4600 nM	CCCc1nc(C(=O)O)c(CO)n1Cc1ccc(-c2ccccc2-c2nn[nH]n2)cc1	–
0.018 mg/kg	9.1 nM	CCCc1ncc(C(=O)O)n1Cc1ccc(-c2ccccc2-c2nn[nH]n2)cc1	–
0.019 mg/kg	–	CCc1nc(C(C)(C)O)c(C(=O)O)n1Cc1ccc(-c2ccccc2-c2nn[nH]n2)cc1	–
0.0063 mg/kg	–	CCCc1nc(C(C)O)c(C(=O)O)n1Cc1ccc(-c2ccccc2-c2nn[nH]n2)cc1 (configuration not stated)	inhibition in vivo at 0.3 mg/kg (Rattus norvegicus [5]): 80%; inhibition in vivo at 0.3 mg/kg (Rattus norvegicus [6]): 78%; inhibition in vivo at 0.3 mg/kg (Rattus norvegicus [7]): 69%
0.1 mg/kg	–	CCCCc1nc(Cl)c(C(=O)O)n1Cc1ccc(-c2ccccc2-c2nn[nH]n2)cc1 [CARBOXYLIC ACID METABOLITE]	inhibition in vivo at 10 mg/kg (Rattus norvegicus [12]): 93%; inhibition in vivo at 3 mg/kg (Rattus norvegicus [13]): 81%; inhibition in vivo at 1 mg/kg (Rattus norvegicus [2]): 72%; inhibition in vivo at 3 mg/kg (Rattus norvegicus [14]): 81%; inhibition in vivo at 1 mg/kg (Rattus norvegicus [3]): 74%; inhibition in vivo at 3 mg/kg (Rattus norvegicus [15]): 81%; inhibition in vivo at 10 mg/kg (Rattus norvegicus [16]): 89%; inhibition in vivo at 1 mg/kg (Rattus norvegicus [4]): 70%; inhibition in vivo at 10 mg/kg (Rattus norvegicus [17]): 89%
–	6.9 nM	CCCc1nc(CO)c(C(=O)O)n1Cc1ccc(-c2ccccc2-c2nnn[nH]2)cc1	–
0.0079 mg/kg	8.1 nM	CCCc1nc(C(C)(C)O)c(C(=O)O)n1Cc1ccc(-c2ccccc2-c2nnn[nH]2)cc1 [OLMESARTAN]	inhibition in vivo at 0.3 mg/kg (Rattus norvegicus [5]): 83%; inhibition in vivo at 1 mg/kg (Rattus norvegicus [2]): 98%; inhibition in vivo at 1 mg/kg (Rattus norvegicus [3]): 98%; inhibition in vivo at 0.3 mg/kg (Rattus norvegicus [6]): 77%; inhibition in vivo at 1 mg/kg (Rattus norvegicus [4]): 93%; inhibition in vivo at 0.3 mg/kg (Rattus norvegicus [7]): 78%
–	50 nM	C=C(C)c1nc(CCC)n(Cc2ccc(-c3ccccc3-c3nnn[nH]3)cc2)c1C(=O)O	–
2.4 mg/kg	–	CCCc1nc(C(=O)O)cn1Cc1ccc(-c2ccccc2-c2nn[nH]n2)cc1	–
0.012 mg/kg	–	C=C(C)c1nc(CCC)n(Cc2ccc(-c3ccccc3-c3nn[nH]n3)cc2)c1C(=O)O	–
